We go through one compound from ChEMBL document CHEMBL4265908, “Structure-activity and structure-property relationships of novel Nrf2 activators with a 1,2,4-oxadiazole core and their therapeutic effects on acetaminophen (APAP)-induced acute liver injury” (Eur J Med Chem, 2018).

The test system of experiment [1] is L02. The experiment can be described thus: Hepatoprotective activity against APAP-induced cell injury in human LO2 cells assessed as increase in cell viability pretreated for 24 hrs followed by APAP treatment measured after 24 hrs by MTT assay. The class given is functional, cell-based. Summed up: (§1)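 LO2 cells plated for 12 h and pretreated for 24 h with 5, 10 or 20 μM compound. One arm was first transfected with 50 nM Nrf2 siRNA before receiving 20 μM compound. Medium then replaced with medium containing 8 mM APAP for 24 h. Viability by MTT at A570. Mean ± SD of three experiments.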
In general terms: Tetrazolium dyes change colour on reduction, which living cells bring about.

Experiment [2] deals with T1, Nuclear factor erythroid 2-related factor 2 (Homo sapiens) (UniProt Q16236).
T1 sequence (whole entry): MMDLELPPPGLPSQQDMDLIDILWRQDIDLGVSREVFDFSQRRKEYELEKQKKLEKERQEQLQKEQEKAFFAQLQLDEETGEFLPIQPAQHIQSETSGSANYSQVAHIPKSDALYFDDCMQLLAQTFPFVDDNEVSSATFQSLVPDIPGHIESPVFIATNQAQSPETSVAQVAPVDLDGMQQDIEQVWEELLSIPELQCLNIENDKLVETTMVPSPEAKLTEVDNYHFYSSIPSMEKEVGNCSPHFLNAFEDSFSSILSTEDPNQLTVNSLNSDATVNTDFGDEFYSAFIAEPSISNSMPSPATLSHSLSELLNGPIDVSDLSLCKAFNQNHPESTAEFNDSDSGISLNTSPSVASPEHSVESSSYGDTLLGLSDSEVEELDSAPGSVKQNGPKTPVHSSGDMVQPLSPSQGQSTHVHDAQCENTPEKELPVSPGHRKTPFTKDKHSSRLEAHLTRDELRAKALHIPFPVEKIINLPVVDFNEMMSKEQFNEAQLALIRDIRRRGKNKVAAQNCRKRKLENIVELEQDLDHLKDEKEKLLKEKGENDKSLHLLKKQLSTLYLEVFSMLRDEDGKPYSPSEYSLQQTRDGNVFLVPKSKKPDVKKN
Briefly: Induction of Nrf2 nuclear translocation in human LO2 cells assessed as Nrf2 binding to antioxidant response element after 12 hrs by DAPI staining based immunofluorescence assay. The class given is cell-based. Summed up:
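LO2 cells grown on coverslips for 24 h, then treated 12 h with compound (5 or 20 μM); 80 μM tBHQ served as reference. Cells fixed, probed with anti-Nrf2 and a DyLight 488 anti-rabbit secondary, nuclei stained with DAPI. Imaged by confocal microscopy.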

Experiment [3] has as its system L02. The experiment can be described thus: Hepatoprotective activity against APAP-induced cell injury in human LO2 cells cotreated with Nrf2 siRNA assessed as cell viability at 20 uM pretreated for 24 hrs followed by APAP treatment measured after 24 hrs by MTT assay. The class given is functional. To be noted: read-out: Activity. Summed up: as §1
Experiment [4] relates to Mus musculus. The experiment can be described thus: Hepatoprotective activity against APAP-induced liver injury in C57BL/6 mouse assessed as increase in SOD levels administered ip for 7 consecutive days followed by APAP challenge 1 hr post last compound dose and measured after 24 hrs by NBT assay. It is filed as functional, organism-based. Summed up:
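Female C57BL/6 mice (20–25 g, n = 10/group) received 10, 50 or 100 mg/kg/day ip in saline for 7 days. One hour after the last dose they received APAP 300 mg/kg in saline. Killed 24 h later. Serum ALT/AST by kit. Liver homogenates (pH 7.0 phosphate) used for GSH (A420, μmol/g protein), GST (A412, U/mg protein) and SOD. Liver also analyzed by western blot (β-actin normalized), qRT-PCR (GAPDH normalized) and H&E.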

For `Cc1ccc(-c2noc(-c3ccc(F)c(F)c3)n2)cn1`, the Activity entry in experiment [1], in experiment [2] and in experiment [4] was “Dose-dependent effect” throughout. Further, the viability at 20 µM in experiment [3] stood at 50%.
